Measurements taken from article PMC3517215 (Journal of medicinal chemistry, 2011).
Several values for one entry are separate records, joined by “and”; a condition that tells them apart may be missing. Equal entries are not always repeated. One block for each compound: values may come before it.

Target: T1, human sEH (Homo sapiens, UniProt P34913)
T1 sequence (P34913 1-555): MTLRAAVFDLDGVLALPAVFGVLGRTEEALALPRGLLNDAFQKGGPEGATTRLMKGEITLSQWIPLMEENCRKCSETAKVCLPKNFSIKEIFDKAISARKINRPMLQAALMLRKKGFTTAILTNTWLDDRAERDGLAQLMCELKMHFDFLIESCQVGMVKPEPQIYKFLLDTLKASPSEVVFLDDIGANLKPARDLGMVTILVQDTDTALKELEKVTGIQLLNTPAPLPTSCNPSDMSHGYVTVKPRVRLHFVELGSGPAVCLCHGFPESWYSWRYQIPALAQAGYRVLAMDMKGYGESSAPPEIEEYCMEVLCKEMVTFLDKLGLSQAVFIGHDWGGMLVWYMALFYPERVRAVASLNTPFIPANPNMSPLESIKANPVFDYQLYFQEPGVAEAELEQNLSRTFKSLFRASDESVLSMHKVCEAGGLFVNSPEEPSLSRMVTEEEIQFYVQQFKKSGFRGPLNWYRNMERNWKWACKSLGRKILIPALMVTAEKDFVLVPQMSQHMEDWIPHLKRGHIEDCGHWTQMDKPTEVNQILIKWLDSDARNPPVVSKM
Test: Human sEH inhibition, fluorescent assay with CMNPC substrate
Type: biochemical
In short: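 Recombinant human sEH from baculovirus-infected Sf9 cells, purified by His-tag affinity, TEV cleavage and anion exchange. Enzyme (1 nM) preincubated 10 min with test compound (DMSO) in 25 mM Bis-Tris/HCl pH 7.0 at 30 °C, then CMNPC added (5 μM). 6-Methoxy-2-naphthaldehyde fluorescence (ex 330/em 465 nm) read over 10 min. IC50 by regression of ≥6 points (≥3 linear); mean of three runs.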

Compound: O=C(NCCCc1ccccc1)C1CCC(C(F)(F)F)CC1 (stereo not shown) [Compound 8]
fold improvement over the non-substituted derivatives (4–7): 3.5–15 fold

Compound: O=C(NCCCc1ccccc1)C1CCCCC1 [Compound 6]
fold improvement in inhibition relative to compounds 4 or 5: > 5 fold

Compound: CC(C)(C)C1CCC(C(=O)NCCCc2ccccc2)CC1 (stereo not shown) [Compound 9]
fold improvement over the non-substituted derivatives (4–7): 3.5–15 fold

Compound: O=C(NCCCCc1ccccc1)C12CC3CC(CC(C3)C1)C2 [Compound 26]
fold decrease in inhibition potency relative to compound 19: 4–6 fold

Compound: O=C(NCCc1ccccc1)C12CC3CC(CC(C3)C1)C2 [Compound 25]
fold decrease in inhibition potency relative to compound 19: 4–6 fold

Compound: O=C(NCCCc1ccccc1)C1CC=CCC1 (stereo not shown) [Compound 7]
fold improvement in inhibition relative to compounds 4 or 5: > 5 fold

Compound: O=C(NCCCc1ccccc1)C1CCc2ccccc2C1 (stereo not shown) [Compound 20]
fold improvement in inhibition potency relative to compound 19: 3 fold

The remaining lines, values ahead:

fold improvement relative to compound 29: 5 fold
Compound: COC(=O)c1ccc(CNC(=O)C2CCc3ccccc3C2)cc1 (stereo not shown) [Compound 32, methyl 4-((1,2,3,4-tetrahydronaphthalene-2-carboxamido)methyl)benzoate]

fold less potent compared to compound 32: 3 fold
Compound: COC(=O)c1ccc(CNC(=O)c2ccc3ccccc3c2)cc1 [Compound 33]

fold loss in inhibition potency relative to compound 29: 7 fold and > 7 fold
Compound: COC(=O)c1ccc2cc(NC(=O)C34CC5CC(CC(C5)C3)C4)ccc2c1 [Compound 31, methyl 6-(1-adamantanecarboxamido)naphthalene-2-carboxylate]

fold loss in inhibition potency relative to compound 29: > 7 fold
Compound: COC(=O)c1ccc(CCNC(=O)C23CC4CC(CC(C4)C2)C3)cc1 [Compound 30]

fold better inhibition in comparison with compound 28: > 10 fold
Compound: CCOC(=O)c1ccc(NC(=O)C23CC4CC(CC(C4)C2)C3)cc1 [Compound 27]

fold better inhibition than compound 27: ~10 fold
Compound: COC(=O)c1ccc(CNC(=O)C23CC4CC(CC(C4)C2)C3)cc1 [Compound 29]
